Test results from ChEMBL document CHEMBL3352499, “One pot three components microwave assisted and conventional synthesis of new 3-(4-chloro-2-hydroxyphenyl)-2-(substituted) thiazolidin-4-one as antimicrobial agents” (Bioorg Med Chem Lett, 2014).
pIC50: −log10 of the molar value. Values after ≈ are worked out from the molar mass of the structure shown.

Key:
Aspergillus flavus [1] = assay: Antimicrobial activity against Aspergillus flavus NCIM-539 after 20 hrs by two fold serial macrodilution technique; assay type: functional; details: NCIM-539, 20 h
Salmonella typhimurium [2] = assay: Antimicrobial activity against […] after 20 hrs by two fold serial macrodilution technique; assay type: functional, Salmonella enterica subsp. enterica serovar Typhimurium; details: Salmonella enterica
Procedure, shortened: (§1)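 Serial macrodilution in 96-well microtiter plates. Compounds were dissolved in saline (0.8% NaCl) containing 5% DMSO, and strains were incubated with a range of concentrations for 20 h at 37 °C on a rotary shaker (160 rpm). MIC was the lowest concentration without growth. Runs were in triplicate, with the mean taken. The negative control was 5% DMSO.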

Staphylococcus aureus [3] = assay: Bactericidal activity against Staphylococcus aureus NCIM-2901 after 72 hrs by two fold serial macrodilution technique; assay type: functional; details: NCIM-2901, 72 h
Procedure, shortened: (§2)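 Serial subcultivation followed 72 h of exposure to compounds dissolved in saline containing 5% DMSO. MBC/MFC was the lowest concentration with no visible growth, taken as 99.5% killing of the original inoculum. Runs were in triplicate, with the mean reading used.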

Aspergillus niger [4] = assay: Antimicrobial activity against Aspergillus niger NCIM-1196 after 20 hrs by two fold serial macrodilution technique; assay type: functional; details: NCIM-1196, 20 h
Escherichia coli [5] = assay: Antimicrobial activity against Escherichia coli NCIM-2256 after 20 hrs by two fold serial macrodilution technique; assay type: functional; details: NCIM-2256, 20 h; procedure, shortened: as §1
Candida albicans [6] = assay: Antimicrobial activity against Candida albicans NCIM-3471 after 20 hrs by two fold serial macrodilution technique; assay type: functional; details: NCIM-3471, 20 h
Salmonella typhimurium [7] = assay: Bactericidal activity against […] after 72 hrs by two fold serial macrodilution technique; assay type: functional, Salmonella enterica subsp. enterica serovar Typhimurium; details: Salmonella enterica; procedure, shortened: as §2
Staphylococcus aureus [8] = assay: Antimicrobial activity against Staphylococcus aureus NCIM-2901 after 20 hrs by two fold serial macrodilution technique; assay type: functional; details: NCIM-2901, 20 h; procedure, shortened: as §1
Cryptococcus neoformans [9] = assay: Fungicidal activity against Cryptococcus neoformans NCIM-3378 after 48 to 72 hrs by two fold serial macrodilution technique; assay type: functional; procedure, shortened: as §2
Bacillus subtilis [10] = assay: Antimicrobial activity against Bacillus subtilis NCIM-2063 after 20 hrs by two fold serial macrodilution technique; assay type: functional; details: NCIM-2063, 20 h; procedure, shortened: as §1
HeLa = assay: Cytotoxicity against human HeLa cells by SRB method; assay type: cell-based
Procedure, shortened: (§3)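 SRB colorimetric growth assay. IC50, in µM, was the concentration inhibiting cell growth by 50% relative to untreated control cells. Runs were in triplicate in three independent experiments, with means reported. The positive control was doxorubicin.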

Aspergillus flavus [11] = assay: Fungicidal activity against Aspergillus flavus NCIM-539 after 48 to 72 hrs by two fold serial macrodilution technique; assay type: functional; procedure, shortened: as §2
Bacillus subtilis [12] = assay: Bactericidal activity against Bacillus subtilis NCIM-2063 after 72 hrs by two fold serial macrodilution technique; assay type: functional; details: NCIM-2063, 72 h; procedure, shortened: as §2
MCF7 = assay: Cytotoxicity against human MCF7 cells by SRB method; assay type: cell-based; procedure, shortened: as §3
Aspergillus niger [13] = assay: Fungicidal activity against Aspergillus niger NCIM-1196 after 48 to 72 hrs by two fold serial macrodilution technique; assay type: functional; procedure, shortened: as §2
Cryptococcus neoformans [14] = assay: Antimicrobial activity against Cryptococcus neoformans NCIM-3378 after 20 hrs by two fold serial macrodilution technique; assay type: functional; details: NCIM-3378, 20 h
Candida albicans [15] = assay: Fungicidal activity against Candida albicans NCIM-3471 after 48 to 72 hrs by two fold serial macrodilution technique; assay type: functional; procedure, shortened: as §2
Escherichia coli [16] = assay: Bactericidal activity against Escherichia coli NCIM-2256 after 72 hrs by two fold serial macrodilution technique; assay type: functional; details: NCIM-2256, 72 h; procedure, shortened: as §2

Row | Structure (SMILES) | MIC (Aspergillus flavus [1]) | MIC (Salmonella typhimurium [2]) | MIC (Aspergillus niger [4]) | MIC (Escherichia coli [5]) | MIC (Candida albicans [6]) | MIC (Staphylococcus aureus [8]) | MIC (Bacillus subtilis [10]) | MIC (Cryptococcus neoformans [14]) | MBC (Staphylococcus aureus [3]) | MBC (Salmonella typhimurium [7]) | MFC (Cryptococcus neoformans [9]) | pIC50 (HeLa) | MFC (Aspergillus flavus [11]) | MBC (Bacillus subtilis [12]) | pIC50 (MCF7) | MFC (Aspergillus niger [13]) | MFC (Candida albicans [15]) | MBC (Escherichia coli [16])
1 | O=C1CSC(c2ccccc2Cl)N1c1ccc(Cl)cc1O (stereo not given) | 35 µg/mL (≈ 103 µM) | 65 µg/mL (≈ 191 µM) | 100 µg/mL (≈ 294 µM) | 80 µg/mL (≈ 235 µM) | 55 µg/mL (≈ 162 µM) | 35 µg/mL (≈ 103 µM) | 20 µg/mL (≈ 58.8 µM) | 90 µg/mL (≈ 265 µM) | 55 µg/mL (≈ 162 µM) | 135 µg/mL (≈ 397 µM) | 135 µg/mL (≈ 397 µM) | 4.20 | 50 µg/mL (≈ 147 µM) | 40 µg/mL (≈ 118 µM) | 4.25 | 155 µg/mL (≈ 456 µM) | 140 µg/mL (≈ 411 µM) | 140 µg/mL (≈ 411 µM)
2 | O=C1CSC(c2cccc(F)c2)N1c1ccc(Cl)cc1O (stereo not given) | 90 µg/mL (≈ 278 µM) | 90 µg/mL (≈ 278 µM) | 100 µg/mL (≈ 309 µM) | 70 µg/mL (≈ 216 µM) | 95 µg/mL (≈ 293 µM) | 80 µg/mL (≈ 247 µM) | 100 µg/mL (≈ 309 µM) | 85 µg/mL (≈ 263 µM) | 160 µg/mL (≈ 494 µM) | 155 µg/mL (≈ 479 µM) | 140 µg/mL (≈ 432 µM) | 4.17 | 140 µg/mL (≈ 432 µM) | 155 µg/mL (≈ 479 µM) | 4.18 | 165 µg/mL (≈ 510 µM) | 165 µg/mL (≈ 510 µM) | 145 µg/mL (≈ 448 µM)

More lines, main results first:

Row | MIC (Aspergillus flavus [1]) | MIC (Salmonella typhimurium [2]) | MIC (Aspergillus niger [4]) | MIC (Escherichia coli [5]) | MIC (Candida albicans [6]) | MIC (Staphylococcus aureus [8]) | MIC (Bacillus subtilis [10]) | MIC (Cryptococcus neoformans [14]) | Structure (SMILES) | MBC (Staphylococcus aureus [3]) | MBC (Salmonella typhimurium [7]) | MFC (Cryptococcus neoformans [9]) | pIC50 (HeLa) | MFC (Aspergillus flavus [11]) | MBC (Bacillus subtilis [12]) | pIC50 (MCF7) | MFC (Aspergillus niger [13]) | MFC (Candida albicans [15]) | MBC (Escherichia coli [16])
3 | 15 µg/mL (≈ 44.7 µM) | 25 µg/mL (≈ 74.4 µM) | 80 µg/mL (≈ 238 µM) | 35 µg/mL (≈ 104 µM) | 15 µg/mL (≈ 44.7 µM) | 30 µg/mL (≈ 89.3 µM) | 30 µg/mL (≈ 89.3 µM) | 65 µg/mL (≈ 194 µM) | COc1ccc(C2SCC(=O)N2c2ccc(Cl)cc2O)cc1 (stereo not given) | 40 µg/mL (≈ 119 µM) | 110 µg/mL (≈ 328 µM) | 155 µg/mL (≈ 462 µM) | 4.29 | 20 µg/mL (≈ 59.6 µM) | 40 µg/mL (≈ 119 µM) | 4.31 | 150 µg/mL (≈ 447 µM) | 20 µg/mL (≈ 59.6 µM) | 45 µg/mL (≈ 134 µM)
4 | 10 µg/mL (≈ 27.3 µM) | 35 µg/mL (≈ 95.7 µM) | 65 µg/mL (≈ 178 µM) | 30 µg/mL (≈ 82 µM) | 3 µg/mL (≈ 8.2 µM) | 15 µg/mL (≈ 41 µM) | 30 µg/mL (≈ 82 µM) | 70 µg/mL (≈ 191 µM) | COc1ccc(C2SCC(=O)N2c2ccc(Cl)cc2O)c(OC)c1 (stereo not given) | 25 µg/mL (≈ 68.3 µM) | 45 µg/mL (≈ 123 µM) | 120 µg/mL (≈ 328 µM) | 4.17 | 15 µg/mL (≈ 41 µM) | 45 µg/mL (≈ 123 µM) | 4.16 | 120 µg/mL (≈ 328 µM) | 17.5 µg/mL (≈ 47.8 µM) | 50 µg/mL (≈ 137 µM)
5 | 90 µg/mL (≈ 278 µM) | 60 µg/mL (≈ 185 µM) | 50 µg/mL (≈ 154 µM) | 70 µg/mL (≈ 216 µM) | 65 µg/mL (≈ 201 µM) | 25 µg/mL (≈ 77.2 µM) | 55 µg/mL (≈ 170 µM) | 90 µg/mL (≈ 278 µM) | O=C1CSC(c2ccc(F)cc2)N1c1ccc(Cl)cc1O (stereo not given) | 45 µg/mL (≈ 139 µM) | 140 µg/mL (≈ 432 µM) | 145 µg/mL (≈ 448 µM) | 4.14 | 140 µg/mL (≈ 432 µM) | 150 µg/mL (≈ 463 µM) | 4.16 | 140 µg/mL (≈ 432 µM) | 150 µg/mL (≈ 463 µM) | 145 µg/mL (≈ 448 µM)
